Measured values collected from several papers.
Protocols differ between the studies behind these lines.
Target: Death-associated protein kinase 1 (DAPK1, Homo sapiens, UniProt P53355)

| Compound | test | setting | quantity | value |
| --- | --- | --- | --- | --- |
| C[S+]([O-])c1ccc(-c2nc(-c3ccncc3)c(-c3ccc(F)cc3)[nH]2)cc1 (stereo not shown) | cell-free assay | 0.5 µM | remaining signal | 90.3% |
| O=C(Nc1cnc(Oc2ccc(F)cc2)nc1)N1CCc2ncccc2[C@@H]1c1ccc(F)cc1 | cell-free assay, competition with immobilised ligand | 1 µM | remaining binding | 78% |
| O=C1Nc2ccc(Cl)cc2C1=Cc1cc(Cl)c(O)c(Cl)c1 | cell-free assay | 0.5 µM | remaining signal | 90% |
| Cc1ccc(Nc2nccc(N(C)c3ccc4c(C)n(C)nc4c3)n2)cc1S(N)(=O)=O | enzyme activity, inhibitor | 10 µM | inhibition | 12% |
| CCCS(=O)(=O)Nc1ccc(F)c(C(=O)c2c[nH]c3ncc(-c4ccc(Cl)cc4)cc23)c1F | enzyme activity, inhibitor | 1 µM | inhibition | < 10% |
| CC(C)(C)c1nc2c(s1)c1nc(N)ncc1c1ccc(NS(=O)(=O)c3c(F)cccc3F)c(F)c12 | enzyme activity, inhibitor, radiometric | 1 µM | remaining activity | 79% |
| Cc1ccc(C(=O)Nc2ccc(CN3CCN(C)CC3)c(C(F)(F)F)c2)cc1C#Cc1cnc2cccnn12 | enzyme activity, inhibitor | 23.5 nM | remaining activity | 95% |
| N#Cc1ccc(Nc2ccc3[nH]c(=O)[nH]c3c2)c(Cl)c1 | cell-free assay, competition with immobilised ligand | 1 µM | remaining binding | 100% |
| O=C(Nc1cnn(-c2csc(C(=O)NC3COC3)c2)c1)Nc1c(F)cccc1Cl | enzyme activity, inhibitor | 5 µM | remaining activity | 98.9% |
| Cc1ncc([N+](=O)[O-])n1C(=NO)c1ccccc1C(F)(F)F | enzyme activity, inhibitor | 10 µM | inhibition | 16.5% |
| CN(C)c1ncnc(-c2ccc3nc(Nc4cc(CN5CCN(C(=O)CC(F)(F)F)CC5)ccn4)[nH]c3c2)c1Cl | cell-free assay, competition with immobilised ligand | 1 µM | remaining binding | 100% |
| CCN(CC)c1ccc(C2=NNC(=O)CC2C)cc1[N+](=O)[O-] (stereo not shown) | enzyme activity, inhibitor | 10 µM | remaining activity | 105% |
| CC(=O)Nc1c(C(C)=O)c(=O)n(C)c2nc(-c3ccc(Cl)cc3Cl)c(-c3ccc(Cl)cc3)cc12 | cell-free assay, competition with immobilised ligand | 1 µM | remaining binding | 100% |
| CN1CC(Oc2cnc(C#N)cc2-c2ccn3nc(NC(=O)C4CC4)cc3c2)C1 | enzyme activity, inhibitor | 1 µM | inhibition | 1% |
| COc1cc(-c2cn(C3CCc4ccccc4N(CC(F)(F)F)C3=O)nn2)ccc1-n1ccc(C)n1 (stereo not shown) | cell-free assay, competition with immobilised ligand | 1 µM | remaining binding | 79% |
| Nc1nc(Nc2ccc(S(N)(=O)=O)cc2)nn1C(=O)c1c(F)cccc1F | cell-free assay | 0.5 µM | remaining signal | 93.8% |
| COc1cc(Nc2cnc(C#N)c(O[C@H](C)CN(C)C)n2)ncc1-c1cnn(C)c1 | enzyme activity, inhibitor, radiometric | 10 µM | remaining activity | 98% |
| CCC(=O)N[C@H]1CC[C@@H](C(=O)N(C)c2ccc(-c3nc4ccccc4o3)cc2)C1 | cell-free assay, competition with immobilised ligand | 1 µM | remaining binding | 96% |
| CC(C)(O)[C@H]1CC[C@H](Nc2ccc3ncc(-c4cccc(C(F)(F)F)c4)n3n2)CC1 | enzyme activity, inhibitor | 1 µM | remaining activity | 110% |
| Oc1cccc(-c2nc(N3CCOCC3)c3oc4ncccc4c3n2)c1 | enzyme activity, inhibitor | 10 µM | remaining activity | 30% |
| CCCCN(CCCC)C(=O)CN1C[C@@H](c2cc(OC)c3c(c2)OCO3)[C@H](C(=O)O)[C@H]1CC(C)(C)CCC | cell-free assay, competition with immobilised ligand | 1 µM | remaining binding | 82.8% |
| Cc1ccc(NC(=O)c2ccc(CN3CCN(C)CC3)cc2)cc1Nc1nc(-c2cccnc2)cs1 | cell-free assay | 0.5 µM | remaining signal | 97.5% |
| CNC(=O)c1cc(Oc2ccc(NC(=O)Nc3ccc(Cl)c(C(F)(F)F)c3)cc2)ccn1 | enzyme activity, inhibitor | 10 µM | inhibition | 12% |
| FC(F)(F)Oc1cccc(-c2cnc3ccc(-c4ccncc4)nn23)c1 | enzyme activity, inhibitor, radiometric | 5 µM | activity vs control | 91% |
| Cc1noc([C@H]2C[C@@H](c3ccc(C(F)(F)F)cc3)CN(C(=O)N3CCS(=O)(=O)C3)C2)n1 | cell-free assay, competition with immobilised ligand | 1 µM | remaining binding | 100% |
| FC(F)c1nc2ccccc2n1-c1nc(N2CCOCC2)nc(N2CCOCC2)n1 | enzyme activity, inhibitor | 10 µM | remaining activity | 75% |
| CCCOc1ccc(OC)c(F)c1C(=O)c1ccc(C(=O)N[C@@H]2CNC[C@H]2NC(=O)c2ccc3[nH]ncc3c2)cc1 | enzyme activity, inhibitor | 10 µM | remaining activity | 81% |
| CN(C)C1CCN(CC#Cc2nn(C3CCCC3)c3nc(NCc4ccccc4)ncc23)C1 (stereo not shown) | enzyme activity, inhibitor, FRET | 0.1 µM | inhibition | 1% |
